One assay has as its target Histamine H1 receptor (Rattus norvegicus, UniProt P31390). The assay can be described thus: Binding affinity to histamine H1 receptor in rat brain membranes was evaluated using [3H]-pyrilamine as radioligand. In kind it is cell membranes.
Assay [1] deals with Cavia porcellus. The experiment in a line: Compound tested for its %inhibition of guinea pig bronchospasm at a peroral dose of 10 mg/Kg and after 2 hr followed by iv challenge with 10 ug/Kg of histamine.
In assay [2] the test system is Cavia porcellus. Described as above. The source holds these as a separate data set.
The subject of assay [3] is Cavia porcellus. The experiment in a line: Compound tested for inhibition of guinea pig bronchospasm at a peroral dose of 10 mg/Kg and after 2 hr followed by iv challenge with 0.4 ug/Kg of PAF. In kind it is functional, Bronchiole.
The nature of assay [4]: %inhibition of guinea pig bronchospasm at a peroral dose of 10 mg/kg and after 2 hr followed by iv challenge with 0.4 micro g/kg of PAF. In kind it is functional. The settings on record: Cavia porcellus, Bronchiole, route oral. The gist of the method:
(§1)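 Compound given orally 2 h before an iv PAF challenge at 0.4 µg/kg. Values are reported as mean ± standard error of the mean unless noted otherwise, with N animals per determination.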

Assay [5] relates to Cavia porcellus. The experiment in a line: Compound tested for its %inhibition of guinea pig bronchospasm at a peroral dose of 10 mg/kg and after 2 hr followed by iv challenge with 0.4 micro g/kg of PAF. It counts as functional. Conditions: Bronchiole, route oral. The gist of the method:
as §1

The subject of assay [6] is Cavia porcellus. The experiment in a line: Compound tested for its %inhibition of guinea pig bronchospasm at a peroral dose of 10 mg/kg and after 2 hr followed by iv challenge with 0.4 micro g/kg of histamine. It counts as functional. Conditions: Bronchiole, route oral.
Assay [7] relates to Cavia porcellus. The assay can be described thus: Compound tested for its %inhibition of guinea pig bronchospasm at a peroral dose of 3 mg/Kg and after 2 hr followed by iv challenge with 0.4 ug/Kg of histamine.

Some results are limits rather than exact numbers.

For 23 compounds, Ki, Inhibition and inhibition in vivo results are on record in ChEMBL document CHEMBL1125750, “Dual antagonists of platelet activating factor and histamine. Identification of structural requirements for dual activity of N-Acyl-4-(5,6-dihydro-11H-benzo [5,6]cyclohepta-[1,2-b]pyridin-11-ylidene)piperidines” (J Med Chem, 1991).

Histamine H1 receptor, sequence (P31390 whole entry): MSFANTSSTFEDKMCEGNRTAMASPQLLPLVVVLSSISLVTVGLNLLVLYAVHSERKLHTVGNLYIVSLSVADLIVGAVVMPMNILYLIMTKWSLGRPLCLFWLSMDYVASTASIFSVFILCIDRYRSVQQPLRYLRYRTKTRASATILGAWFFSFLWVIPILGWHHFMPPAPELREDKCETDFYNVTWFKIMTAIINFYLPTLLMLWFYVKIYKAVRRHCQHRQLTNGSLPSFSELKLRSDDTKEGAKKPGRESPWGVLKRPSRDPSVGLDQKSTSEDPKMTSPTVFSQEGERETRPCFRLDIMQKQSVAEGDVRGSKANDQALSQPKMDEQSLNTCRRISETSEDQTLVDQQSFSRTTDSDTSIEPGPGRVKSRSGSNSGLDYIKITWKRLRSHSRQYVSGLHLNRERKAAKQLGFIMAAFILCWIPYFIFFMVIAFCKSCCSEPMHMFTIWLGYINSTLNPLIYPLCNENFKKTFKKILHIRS

Turning to `CC(=O)C1CCC(=C2c3ccc(Cl)cc3CCc3cccnc32)CC1` (stereo not given), on Histamine H1 receptor, the Ki was 1200 nM.
`CC(=O)N1CCC(=C2c3ccc(Br)cc3CCc3cccnc32)CC1` had an Inhibition in the assay with Cavia porcellus [1] of 99%.
Consider `CC(=O)N1CCC(=C2c3ccccc3CCc3cccnc32)CC1`, for which the Inhibition in the assay with Cavia porcellus [2] came out at 96%; in the assay on Cavia porcellus [3], 44%. Also, affinity at Histamine H1 receptor was put at a Ki of 2000 nM.
Turning to `CC(C)(C)C(=O)N1CCC(=C2c3ccc(Cl)cc3CCc3cccnc32)CC1`, at Histamine H1 receptor, the affinity, expressed as Ki, was 81 nM.
Turning to `Cc1nnc2n1-c1sc(CCC(=O)N3CCOCC3)cc1C(c1ccccc1Cl)=NC2` [APAFANT], the inhibition in vivo at 10 mg/kg is 99% in assay [4], 60% in the assay with Cavia porcellus [5] and 7% in the assay with Cavia porcellus [6].
`CC(=O)N1CCC(=C2c3ccc(Cl)cc3CCc3cccnc32)CC1` [SCH-37370]: at Histamine H1 receptor, the affinity, expressed as Ki, was 320 nM. This compound displayed an Inhibition with Cavia porcellus [1] of 99%.
`CC(=O)N1CCC(=C2c3ccc(O)cc3CCc3cccnc32)CC1` showed a Ki on Histamine H1 receptor above 6300 nM.
The same measure, in the same setting: in the case of `CN1CCC(=C2c3ccccc3CCc3cccnc32)CC1` [AZATADINE] it was 3.9 nM; in that of `O=C(c1ccccc1)N1CCC(=C2c3ccc(Cl)cc3CCc3cccnc32)CC1`, 190 nM.
Still for that read-out and setting: next, `CC(=O)N(C)CC/C=C1\c2ccc(Cl)cc2CCc2cccnc21`: 290 nM; `CC(=O)N1CCC(=C2c3ccc(C)cc3CCc3cccnc32)CC1`: 190 nM.
As to `COc1ccc2c(c1)CCc1cccnc1C2=C1CCN(C(C)=O)CC1`, the Ki at Histamine H1 receptor amounted to 1600 nM.
Same read-out and setting: in the case of `CCC(=O)N1CCC(=C2c3ccc(Cl)cc3CCc3cccnc32)CC1` it was 48 nM; in that of `CC(=O)N(C)CC/C=C1/c2ccc(Cl)cc2CCc2cccnc21`, 850 nM; in that of `O=CN1CCC(=C2c3ccc(Cl)cc3CCc3cccnc32)CC1`, 21 nM.
Same read-out and setting: in the case of `CCCC(=O)N1CCC(=C2c3ccc(Cl)cc3CCc3cccnc32)CC1` it was 51 nM.
For `CC(=O)N1CCC(=C2c3cc(Cl)c(Cl)cc3CCc3cccnc32)CC1`, the affinity on Histamine H1 receptor, expressed as Ki, was 3100 nM.
`CC(=O)N1CCC(=C2c3ccc(F)cc3CCc3cccnc32)CC1` registered a Ki on Histamine H1 receptor of 720 nM. Further, the Inhibition in the assay with Cavia porcellus [7] is listed as 79%.
Consider `CC(=O)N1CCC(=C2c3ccccc3CCc3ccccc32)CC1`, for which, on Histamine H1 receptor, the affinity corresponds to a Ki of 5000 nM.
Still for that read-out and setting: in the case of `CC(=O)N1CCC(=C2c3cc(F)ccc3CCc3cccnc32)CC1` it was 2900 nM.
Same read-out and setting: in the case of `CC(=O)N1CCC(=C2c3cc(Cl)ccc3CCc3cccnc32)CC1` it was 1500 nM.
As to `CC(=O)N1CCC(=C2c3cc(F)c(F)cc3CCc3cccnc32)CC1`, the Inhibition in the assay with Cavia porcellus [2] came out at 0%. On Histamine H1 receptor, this compound had a Ki of 10000 nM.
With `CC(=O)N1CCC(=C(c2ccc(Cl)cc2)c2ccccn2)CC1`, the Ki at Histamine H1 receptor is above 6300 nM.

For orientation: Ki means a measure of affinity in units of concentration, obtained from inhibition or displacement. A lower Ki goes with higher affinity. As usually defined, the Inhibition is the change of the read-out against control, counted positive when it falls. A word on the inhibition in vivo: it is the change of the read-out against control, counted positive when it falls. Higher therefore signals a response far below the control.
